39 molecules from ChEMBL document CHEMBL4513216, “Probing the Open Global Health Chemical Diversity Library for Multistage-Active Starting Points for Next-Generation Antimalarials” (ACS Infect Dis, 2020) can be followed below.

The data set can be described thus: Toxicity liver stage against HepG2, at 10uM. More on the design: test concentration 10 uM, cell line HepG2-A16-CD81EGFP. The format is cell-based. The conditions noted are these: human, HepG2-A16-CD81EGFP cells; read-out: INHIBITION
An outline of the steps: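 Uninfected HepG2-A16-CD81EGFP cells, 3 × 10^3 per well, 1536-well, plated on prespotted compound at 10 μM final, parasite-free screening media added to match infected plates; puromycin 10 μM positive, DMSO 0.5% negative; run in parallel with 48 h PbLuc assay at 37 °C, 5% CO2; viability by CellTiter-Glo luminescence, normalized to controls.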
As for `CC(C)CNC(=O)CN(CC(=O)NCC(C)C)S(C)(=O)=O`, the cytotoxicity at 10 µM is -12.2%. The same measure for `Cc1cccc2c1nc1n2[C@@H](CNC(=O)c2ccccn2)COC1`: 6.49%; for `NC(=O)CN1CC(O)c2ccccc2S1(=O)=O` (centres undefined): 4.37%; for `COc1ccc(C(=O)Nc2ccccc2-c2ccc(=O)n(C)n2)cc1`: 2.11%. The same measure for `Cc1ccccc1Cn1nnc2cc3c(cc2c1=O)OCCO3`: 1.11%; for `CC1(C(=O)NCc2cc(F)cc(F)c2)CCOCC1`: 4.32%; for `COc1ccc(CN(C(=O)C2CCCS2)c2ccncc2)cc1` (centres undefined): 5.57%. The same measure for `CC(NC(=O)N(C)C1CC1)c1ccc(Oc2cccnc2)c(F)c1` (centres undefined): -1.23%; for `Cc1cnn(CCNCC(O)COc2cccc(C(F)(F)F)c2)c1` (centres undefined): -21.7%. On to `CCc1nnc2n1CCN(C(=O)CCc1ccc3c(c1)OCO3)C2`, for which the cytotoxicity at 10 µM was -2.62%. Regarding `CN(Cc1noc(C(C)(C)C)n1)CC1CCN(CCO)CC1`, the cytotoxicity at 10 µM is 7.17%.

`Cc1cc2n(n1)CC(CNCCNC(=O)c1ccc(F)cc1)CN2` (centres undefined): the cytotoxicity at 10 µM worked out at 6.15%. Next, `CCOCc1ccc(NC(=O)C(C)C)cc1`: 2.25%; `CSCC1CCN(C(=O)c2ccccc2NCc2cccnc2)C1` (centres undefined): -3.33%. Next, `CCc1ccc(CCn2cnc(C#N)n2)cc1`: -0.224%. Take `COc1ccc(CC(=O)N2CC[C@@H]3CN(C)S(=O)(=O)[C@@H]3CC2)cc1`: the cytotoxicity at 10 µM came to 4.33%. The same measure for `COCCN(C)C(=O)c1cc2c(s1)CCN2C(=O)C1CC1`: -7.38%. Next, `COCC(=O)N1CC[C@@H](O)[C@@H]1Cc1ccccc1`: -1.26%.

Consider `N[C@H]1CN(C(=O)CCc2ccccn2)C[C@@H]1c1ccccc1`, for which the cytotoxicity at 10 µM was -0.23%. The same measure for `CC(=O)Nc1ccc2nc(-c3nccn3CC(C)(C)CO)ccc2c1`: 3.89%; for `O=C(Nc1cccc2c1CCCC2)c1cccc(CN2CC[C@H](O)C2)c1`: -9.32%; for `O=C(N[C@H]1COC[C@@H]1N1CCCC1)c1csc(Cc2ccccc2)n1`: -30.2%. The same measure for `Cc1cccc2[nH]c(C3CCCN(Cc4ccccc4C(=O)O)C3)nc12` (centres undefined): 7.28%; for `O=C(O)c1cccnc1CN1CCCCC1CCc1ccccn1` (centres undefined): 7.4%. The same measure for `CN(Cc1nccn1C)c1nccc(N2CCCC(O)C2)n1` (centres undefined): -8.29%; for `CCn1c(CC2CCN(S(=O)(=O)c3cccc(C)c3)CC2)nn(C)c1=O`: 2.01%. With `Cc1ncc(CC(=O)N2CCC(N3C[C@@H](C)O[C@@H](C)C3)CC2)c(=O)[nH]1`, the cytotoxicity at 10 µM is 3.26%. The same measure for `CN(c1ccncn1)C1CC2(CCN(C(=O)CCc3cccs3)C2)C1` (centres undefined): -1.34%; for `Cc1cc(C)n(-c2ccc(CNCc3ccc(F)cc3F)cn2)n1`: -12.2%; for `COc1ccnc(N2CCN(C(=O)CN3CCCC3=O)CC2)n1`: -5.21%. The same measure for `CN(C)C1CCN(C(=O)c2ccc(Cn3ccccc3=O)o2)CC1`: -2.11%. With `COCCOc1ncccc1CNCc1c(C)nn(C)c1N(C)C`, the cytotoxicity at 10 µM was -9.36%. With `CCc1n[nH]c(C2CN(C(=O)c3nc(C)ncc3Cl)CCO2)n1` (centres undefined), the cytotoxicity at 10 µM was -7.25%. On to `Cc1cc(N2CCN(Cc3ccnn3C)CC2)cc(C2CCCN2)n1` (centres undefined), for which the cytotoxicity at 10 µM was 6.97%. Next, `CCC(CN1CCN(C)CC1)NC(=O)C1(c2cccc(F)c2)CC1` (centres undefined): 3.54%; `CN(C)C(=O)C1CCN(C2CCN(CC3CC3)CC2)CC1`: 4.55%; `CN(C)CCn1c2c(ccc1=O)CC(NC(=O)c1ccsc1)CC2` (centres undefined): 2.15%. The same measure for `O[C@@H]1CC(CNCc2cccc(Cl)c2)(COc2cccnc2)C[C@@H]1O` (some centres undefined): -1.29%. The same measure for `O=C1C[C@@H]2CC[C@H](CN1)N2C1CCOCC1`: -5.1%.
